# Measured values published in ChEMBL document CHEMBL3734652, “Pyrrolo[3,4-c]pyridine-1,3(2H)-diones: A Novel Antimycobacterial Class Targeting Mycobacterial Respiration” (J Med Chem, 2015).
# How the values were obtained:
# [1] = system: Mycobacterium tuberculosis; experiment: Antimicrobial activity against Mycobacterium tuberculosis H37RvMA under GAST/Fe medium assessed as growth inhibition after 14 days by alamar blue assay; assay type: functional; settings: 336 h
# How it was run: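 Broth microdilution in GAST/Fe medium against fully virulent Mtb H37RvMa or its derived strains (cytochrome bd oxidase deletion ΔcydKO; qcrB Ala317Thr point mutant). Plates were incubated 14 days, growth was read by Alamar Blue, and MIC90 was taken as the potency value.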
# [2] = Kinetic solubility in FaSSIF at pH 6.5 after 2 hours at 25 degC by shake flask method; assay type: physicochemical; settings: read-out: Kinetic_solubility
# [3] = Metabolic stability in human liver microsomes assessed as residual compound at 0.1 uM after 30 mins by LC-MS/MS method in presence or absence of NADPH; assay type: ADME; settings: read-out: Stability
# [4] = Metabolic stability in rat liver microsomes assessed as residual compound at 0.1 uM after 30 mins by LC-MS/MS method in presence or absence of NADPH; assay type: ADME; settings: read-out: Stability
# [5] = Metabolic stability in mouse liver microsomes assessed as residual compound at 0.1 uM after 30 mins by LC-MS/MS method in presence or absence of NADPH; assay type: ADME; settings: read-out: Stability
# Vero = experiment: Cytotoxicity against African green monkey Vero cells assessed as cell viability by MTT assay; assay type: cell-based; settings: Chlorocebus sabaeus
# How it was run: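 VERO kidney epithelial cells from African green monkey were exposed to compounds at concentrations up to 100 μM, and IC₅₀ was reported.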
# Liver [6] = experiment: Drug metabolism in BALB/c mouse liver microsomes assessed as formation of 7-Amino-2-benzyl-4-methyl-1,3-dioxo-2,3-dihydro-1H-pyrrolo-[3,4-c]pyridine-6-carboxylic Acid at 10 uM after 1 hr by LC-MS analysis; assay type: ADME
# Liver [7] = experiment: Drug metabolism in BALB/c mouse liver microsomes assessed as formation of 7-Amino-2-benzyl-4-methyl-1,3-dioxo-2,3-dihydro-1H-pyrrolo-[3,4-c]pyridine-6-carboxamide at 10 uM after 1 hr by LC-MS analysis; assay type: ADME
# Liver [8] = experiment: Drug metabolism in BALB/c mouse liver microsomes assessed as formation of 7-Amino-2-benzyl-N-cyano-4-methyl-1,3-dioxo-2,3-dihydro-1Hpyrrolo[3,4-c]pyridine-6-carboxamide at 10 uM after 1 hr by LC-MS analysis; assay type: ADME
# Plasma [9] = experiment: Drug metabolism in C57/BL6 mouse plasma assessed as formation of 7-Amino-2-benzyl-4-methyl-1,3-dioxo-2,3-dihydro-1H-pyrrolo-[3,4-c]pyridine-6-carboxylic Acid by LC-MS analysis; assay type: ADME, cell-free
# Plasma [10] = experiment: Drug metabolism in C57/BL6 mouse plasma assessed as formation of 7-Amino-2-benzyl-4-methyl-1,3-dioxo-2,3-dihydro-1H-pyrrolo-[3,4-c]pyridine-6-carboxamide by LC-MS analysis; assay type: ADME, cell-free
# Plasma [11] = experiment: Drug metabolism in C57/BL6 mouse plasma assessed as formation of 7-Amino-2-benzyl-N-cyano-4-methyl-1,3-dioxo-2,3-dihydro-1Hpyrrolo[3,4-c]pyridine-6-carboxamide by LC-MS analysis; assay type: ADME, cell-free
structure (smiles),measurement,setting,value
Cc1noc(-c2nc(C)c3c(c2N)C(=O)N(Cc2ccccc2)C3=O)n1,MIC90,[1],0.625 µM
same,solubility kinetic at 2 h,[2],< 5 µM
same,"remaining at 0.5 h, 0.1 µM",[3],57%
same,"remaining at 0.5 h, 0.1 µM",[4],100%
same,"remaining at 0.5 h, 0.1 µM",[5],98%
same,IC50,Vero,> 100 µM
same,Drug metabolism,Liver [6],metabolite_detected
same,Drug metabolism,Liver [7],metabolite_detected
same,Drug metabolism,Liver [8],metabolite_detected
same,Drug metabolism,Plasma [9],metabolite_detected
same,Drug metabolism,Plasma [10],metabolite_detected
same,Drug metabolism,Plasma [11],metabolite_detected
